Laboratory results: ChEMBL document CHEMBL4130535, “Aquilanols A and B, Macrocyclic Humulene-Type Sesquiterpenoids from the Agarwood of Aquilaria malaccensis” (2017)
≈ marks a conversion by molar mass, not a printed value.

Tests used:
Enterococcus faecalis = experiment: Antibacterial activity against Enterococcus faecalis ATCC 19433 after 24 hrs; assay type: functional; details: ATCC 19433, 24 h
Summary of the method: (§1)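 MIC determination, following a previously reported method, against the listed Gram-positive and Gram-negative ATCC strains.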

Aspergillus fumigatus = experiment: Antifungal activity against Aspergillus fumigatus HIC 6094 after 48 to 72 hrs; assay type: functional
Summary of the method: (§2)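 MIC determination, following a previously reported method, against the listed fungal strains, with amphotericin B as the positive control.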

Enterococcus faecium = experiment: Antibacterial activity against Enterococcus faecium ATCC 19434 after 24 hrs; assay type: functional; details: ATCC 19434, 24 h; summary of the method: as §1
Candida albicans = experiment: Antifungal activity against Candida albicans ATCC 10231 after 48 to 72 hrs; assay type: functional; summary of the method: as §2
Staphylococcus aureus = experiment: Antibacterial activity against Staphylococcus aureus ATCC 25923 after 24 hrs; assay type: functional; details: ATCC 25923, 24 h; summary of the method: as §1
Klebsiella pneumoniae = experiment: Antibacterial activity against Klebsiella pneumoniae ATCC 10031 after 24 hrs; assay type: functional; details: ATCC 10031, 24 h; summary of the method: as §1
[1] = system: Trichophyton mentagrophytes; experiment: Antifungal activity against Trichophyton mentagrophytes IFM 40996 after 48 to 72 hrs; assay type: functional; summary of the method: as §2
Escherichia coli = experiment: Antibacterial activity against Escherichia coli ATCC 25922 after 24 hrs; assay type: functional; details: ATCC 25922, 24 h; summary of the method: as §1
Trichophyton rubrum = experiment: Antifungal activity against Trichophyton rubrum NBRC 9185 after 48 to 72 hrs; assay type: functional; summary of the method: as §2
Salmonella typhimurium = experiment: Antibacterial activity against Salmonella enterica ATCC 14028 after 24 hrs; assay type: functional, Salmonella enterica subsp. enterica serovar Typhimurium; details: ATCC 14028, 24 h; summary of the method: as §1

| Compound | MIC (Enterococcus faecalis) [µM] | MIC (Aspergillus fumigatus) [µM] | MIC (Enterococcus faecium) [µM] | MIC (Candida albicans) [µM] | MIC (Staphylococcus aureus) [µM] | MIC (Klebsiella pneumoniae) [µM] | MIC [1] [µM] | MIC (Escherichia coli) [µM] | MIC (Trichophyton rubrum) [µM] | MIC (Salmonella typhimurium) [µM] |
| --- | --- | --- | --- | --- | --- | --- | --- | --- | --- | --- |
| CC1(C)/C=C/C[C@@]2(C)OC/C(=C\C1)CC[C@@H]2O | 430 to 580 (≈ 102 to 137 µg/mL) | 430 to 580 (≈ 102 to 137 µg/mL) | 430 to 580 (≈ 102 to 137 µg/mL) | 430 to 580 (≈ 102 to 137 µg/mL) | 430 to 580 (≈ 102 to 137 µg/mL) | 430 to 580 (≈ 102 to 137 µg/mL) | 430 to 580 (≈ 102 to 137 µg/mL) | 430 to 580 (≈ 102 to 137 µg/mL) | 430 to 580 (≈ 102 to 137 µg/mL) | 430 to 580 (≈ 102 to 137 µg/mL) |
| COC(=O)[C@H]1C[C@]23CC[C@H](C)[C@@H]2C[C@@]1(O)C(=O)C=C3C | 430 to 580 (≈ 120 to 161 µg/mL) | 430 to 580 (≈ 120 to 161 µg/mL) | 430 to 580 (≈ 120 to 161 µg/mL) | 430 to 580 (≈ 120 to 161 µg/mL) | 430 to 580 (≈ 120 to 161 µg/mL) | 430 to 580 (≈ 120 to 161 µg/mL) | 430 to 580 (≈ 120 to 161 µg/mL) | 430 to 580 (≈ 120 to 161 µg/mL) | 430 to 580 (≈ 120 to 161 µg/mL) | 430 to 580 (≈ 120 to 161 µg/mL) |
| COC(=O)[C@@]1(C)[C@]2(C)CC(=O)[C@@]1(O)CC1=C2C(=O)C[C@@H]1C | 430 to 580 (≈ 126 to 170 µg/mL) | 430 to 580 (≈ 126 to 170 µg/mL) | 430 to 580 (≈ 126 to 170 µg/mL) | 430 to 580 (≈ 126 to 170 µg/mL) | 430 to 580 (≈ 126 to 170 µg/mL) | 430 to 580 (≈ 126 to 170 µg/mL) | 430 to 580 (≈ 126 to 170 µg/mL) | 430 to 580 (≈ 126 to 170 µg/mL) | 430 to 580 (≈ 126 to 170 µg/mL) | 430 to 580 (≈ 126 to 170 µg/mL) |
| C=C1[C@@H](O)[C@]23CC[C@H](C)[C@@H]2C[C@@]1(O)C(=O)C=C3C | 430 to 580 (≈ 107 to 144 µg/mL) | 430 to 580 (≈ 107 to 144 µg/mL) | 430 to 580 (≈ 107 to 144 µg/mL) | 430 to 580 (≈ 107 to 144 µg/mL) | 430 to 580 (≈ 107 to 144 µg/mL) | 430 to 580 (≈ 107 to 144 µg/mL) | 430 to 580 (≈ 107 to 144 µg/mL) | 430 to 580 (≈ 107 to 144 µg/mL) | 430 to 580 (≈ 107 to 144 µg/mL) | 430 to 580 (≈ 107 to 144 µg/mL) |

More lines, now with the values ahead:

| MIC (Enterococcus faecalis) [µM] | MIC (Aspergillus fumigatus) [µM] | MIC (Enterococcus faecium) [µM] | MIC (Candida albicans) [µM] | MIC (Staphylococcus aureus) [µM] | MIC (Klebsiella pneumoniae) [µM] | MIC [1] [µM] | MIC (Escherichia coli) [µM] | MIC (Trichophyton rubrum) [µM] | MIC (Salmonella typhimurium) [µM] | Compound |
| --- | --- | --- | --- | --- | --- | --- | --- | --- | --- | --- |
| 430 to 580 (≈ 108 to 145 µg/mL) | 430 to 580 (≈ 108 to 145 µg/mL) | 430 to 580 (≈ 108 to 145 µg/mL) | 430 to 580 (≈ 108 to 145 µg/mL) | 430 to 580 (≈ 108 to 145 µg/mL) | 430 to 580 (≈ 108 to 145 µg/mL) | 430 to 580 (≈ 108 to 145 µg/mL) | 430 to 580 (≈ 108 to 145 µg/mL) | 430 to 580 (≈ 108 to 145 µg/mL) | 430 to 580 (≈ 108 to 145 µg/mL) | C[C@H]1CC=C2[C@H]1C[C@]1(O)C(=O)C[C@@]2(C)[C@]1(C)CO |
| 430 to 580 (≈ 99.9 to 135 µg/mL) | 430 to 580 (≈ 99.9 to 135 µg/mL) | 430 to 580 (≈ 99.9 to 135 µg/mL) | 430 to 580 (≈ 99.9 to 135 µg/mL) | 430 to 580 (≈ 99.9 to 135 µg/mL) | 430 to 580 (≈ 99.9 to 135 µg/mL) | 430 to 580 (≈ 99.9 to 135 µg/mL) | 430 to 580 (≈ 99.9 to 135 µg/mL) | 430 to 580 (≈ 99.9 to 135 µg/mL) | 430 to 580 (≈ 99.9 to 135 µg/mL) | C=C1C2C[C@H]3[C@@H](C)CC[C@@]3(C(C)=CC2=O)[C@@H]1O |
| 430 to 580 (≈ 109 to 146 µg/mL) | 430 to 580 (≈ 109 to 146 µg/mL) | 430 to 580 (≈ 109 to 146 µg/mL) | 430 to 580 (≈ 109 to 146 µg/mL) | 430 to 580 (≈ 109 to 146 µg/mL) | 430 to 580 (≈ 109 to 146 µg/mL) | 430 to 580 (≈ 109 to 146 µg/mL) | 430 to 580 (≈ 109 to 146 µg/mL) | 430 to 580 (≈ 109 to 146 µg/mL) | 430 to 580 (≈ 109 to 146 µg/mL) | CC1(C)C/C=C2/CCC(O)C(C)(CC3OC31)OC2 (racemic) |
| 430 to 580 (≈ 107 to 144 µg/mL) | 430 to 580 (≈ 107 to 144 µg/mL) | 430 to 580 (≈ 107 to 144 µg/mL) | 430 to 580 (≈ 107 to 144 µg/mL) | 430 to 580 (≈ 107 to 144 µg/mL) | 430 to 580 (≈ 107 to 144 µg/mL) | 430 to 580 (≈ 107 to 144 µg/mL) | 430 to 580 (≈ 107 to 144 µg/mL) | 430 to 580 (≈ 107 to 144 µg/mL) | 430 to 580 (≈ 107 to 144 µg/mL) | C[C@H]1CC=C2[C@H]1C[C@]1(O)C(=O)C[C@@]2(C)[C@]1(C)C=O |
| 430 to 580 (≈ 94.8 to 128 µg/mL) | 430 to 580 (≈ 94.8 to 128 µg/mL) | 430 to 580 (≈ 94.8 to 128 µg/mL) | 430 to 580 (≈ 94.8 to 128 µg/mL) | 430 to 580 (≈ 94.8 to 128 µg/mL) | 430 to 580 (≈ 94.8 to 128 µg/mL) | 430 to 580 (≈ 94.8 to 128 µg/mL) | 430 to 580 (≈ 94.8 to 128 µg/mL) | 430 to 580 (≈ 94.8 to 128 µg/mL) | 430 to 580 (≈ 94.8 to 128 µg/mL) | C/C1=C/CC/C(CO)=C/CC(C)(C)/C=C/C1 |
